{
  "source": "ChEMBL document CHEMBL1806477",
  "about": "“Discovery of novel imidazo[1,2-a]pyridines as inhibitors of the insulin-like growth factor-1 receptor tyrosine kinase” (Bioorg Med Chem Lett, 2011)",
  "key": {"[1]": {"molecular_target": "T1, Insulin-like growth factor 1 receptor (Homo sapiens, UniProt P08069)", "T1 sequence (P08069 31-736 limits assumed)": "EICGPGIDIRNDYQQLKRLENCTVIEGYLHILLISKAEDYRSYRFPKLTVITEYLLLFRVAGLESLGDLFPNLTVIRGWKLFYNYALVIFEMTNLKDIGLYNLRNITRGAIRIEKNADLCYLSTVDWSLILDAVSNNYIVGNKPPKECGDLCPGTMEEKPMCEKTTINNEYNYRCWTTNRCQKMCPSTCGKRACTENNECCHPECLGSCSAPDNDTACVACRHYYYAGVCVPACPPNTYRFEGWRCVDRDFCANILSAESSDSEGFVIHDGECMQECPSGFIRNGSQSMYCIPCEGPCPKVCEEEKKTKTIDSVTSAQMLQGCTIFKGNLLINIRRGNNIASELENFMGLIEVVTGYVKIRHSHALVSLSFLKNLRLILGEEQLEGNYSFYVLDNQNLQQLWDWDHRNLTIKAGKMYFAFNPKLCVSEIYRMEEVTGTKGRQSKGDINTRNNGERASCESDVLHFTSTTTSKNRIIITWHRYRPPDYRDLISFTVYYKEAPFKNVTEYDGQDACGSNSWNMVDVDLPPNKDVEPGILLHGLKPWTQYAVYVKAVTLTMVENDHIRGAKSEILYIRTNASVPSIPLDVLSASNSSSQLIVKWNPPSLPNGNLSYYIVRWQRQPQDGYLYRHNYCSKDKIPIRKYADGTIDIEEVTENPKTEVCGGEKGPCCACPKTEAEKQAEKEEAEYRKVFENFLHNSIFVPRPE", "T1 sequence (P08069 741-1367 limits assumed)": "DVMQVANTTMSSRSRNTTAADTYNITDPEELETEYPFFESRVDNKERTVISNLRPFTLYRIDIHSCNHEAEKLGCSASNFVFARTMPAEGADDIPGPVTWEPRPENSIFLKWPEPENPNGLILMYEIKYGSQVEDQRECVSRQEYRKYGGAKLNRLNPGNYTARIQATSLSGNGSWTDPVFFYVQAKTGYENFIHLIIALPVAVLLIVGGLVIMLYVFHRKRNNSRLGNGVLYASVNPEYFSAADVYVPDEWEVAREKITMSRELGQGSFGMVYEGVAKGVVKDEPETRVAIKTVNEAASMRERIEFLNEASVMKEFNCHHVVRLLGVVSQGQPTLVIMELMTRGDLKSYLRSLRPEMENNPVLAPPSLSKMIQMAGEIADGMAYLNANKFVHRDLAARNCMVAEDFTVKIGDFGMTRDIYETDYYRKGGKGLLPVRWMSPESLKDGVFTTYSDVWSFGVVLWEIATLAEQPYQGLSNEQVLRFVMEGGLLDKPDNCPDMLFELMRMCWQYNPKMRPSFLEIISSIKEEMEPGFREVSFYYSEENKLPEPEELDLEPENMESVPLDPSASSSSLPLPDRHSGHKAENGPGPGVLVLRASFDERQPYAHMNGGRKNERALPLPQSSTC", "test": "Inhibition of IGF1R"}, "[2]": {"molecular_target": "Cyclin-dependent kinase 2 (Homo sapiens, UniProt P24941)", "test": "Inhibition of CDK2"}, "[3]": {"molecular_target": "T1, Insulin-like growth factor 1 receptor", "test": "Inhibition of IGF1-induced autophosphorylation of human recombinant IGF1R expressed in mouse fibroblasts by high throughput assay"}, "[4]": {"test": "Oral bioavailability in nude mouse at 10 umol/kg", "type": "ADME, organism-based", "settings": "in vivo"}, "[5]": {"test": "Oral bioavailability in Han Wistar rat at 10 umol/kg", "type": "ADME, organism-based", "settings": "in vivo"}, "[6]": {"test": "Intrinsic clearance in dog hepatocytes assessed per 10^6 cells", "type": "ADME, cell-based, Canis lupus familiaris, Liver, Hepatocyte"}, "[7]": {"molecular_target": "Mitogen-activated protein kinase 8 (Homo sapiens) (UniProt P45983)", "sequence (P45983 whole entry)": "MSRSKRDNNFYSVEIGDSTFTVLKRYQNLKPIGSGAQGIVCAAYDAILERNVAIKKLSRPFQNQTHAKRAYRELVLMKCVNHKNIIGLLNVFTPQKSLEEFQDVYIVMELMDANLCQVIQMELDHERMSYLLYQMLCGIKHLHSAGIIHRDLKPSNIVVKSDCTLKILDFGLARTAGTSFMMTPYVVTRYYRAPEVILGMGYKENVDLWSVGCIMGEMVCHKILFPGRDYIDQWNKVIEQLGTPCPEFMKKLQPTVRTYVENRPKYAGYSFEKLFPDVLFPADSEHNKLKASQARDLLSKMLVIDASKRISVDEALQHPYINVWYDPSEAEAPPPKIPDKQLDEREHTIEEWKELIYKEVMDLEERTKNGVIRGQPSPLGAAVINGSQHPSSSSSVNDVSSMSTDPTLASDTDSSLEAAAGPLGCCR", "test": "Inhibition of JNK1 at 1 uM"}, "[8]": {"test": "Plasma clearance in Han Wistar rat at 4 umol/kg, iv and 10 umol/kg, po", "type": "ADME, organism-based", "in_short": "(§1)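 Male Han Wistar rats, each given an intravenous dose and a separate oral dose; parameters derived from the plasma concentration profiles.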"}, "[9]": {"test": "Plasma clearance in Beagle dog at 0.8 umol/kg, iv and 10 umol/kg, po", "type": "ADME, organism-based, Canis lupus familiaris", "in_short": "(§2)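 Values are means from two beagle dogs, one male and one female, each given an intravenous dose and an oral dose.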"}, "[10]": {"molecular_target": "T2, Mitogen-activated protein kinase 15 (Homo sapiens) (UniProt Q8TD08)", "T2 sequence (whole entry)": "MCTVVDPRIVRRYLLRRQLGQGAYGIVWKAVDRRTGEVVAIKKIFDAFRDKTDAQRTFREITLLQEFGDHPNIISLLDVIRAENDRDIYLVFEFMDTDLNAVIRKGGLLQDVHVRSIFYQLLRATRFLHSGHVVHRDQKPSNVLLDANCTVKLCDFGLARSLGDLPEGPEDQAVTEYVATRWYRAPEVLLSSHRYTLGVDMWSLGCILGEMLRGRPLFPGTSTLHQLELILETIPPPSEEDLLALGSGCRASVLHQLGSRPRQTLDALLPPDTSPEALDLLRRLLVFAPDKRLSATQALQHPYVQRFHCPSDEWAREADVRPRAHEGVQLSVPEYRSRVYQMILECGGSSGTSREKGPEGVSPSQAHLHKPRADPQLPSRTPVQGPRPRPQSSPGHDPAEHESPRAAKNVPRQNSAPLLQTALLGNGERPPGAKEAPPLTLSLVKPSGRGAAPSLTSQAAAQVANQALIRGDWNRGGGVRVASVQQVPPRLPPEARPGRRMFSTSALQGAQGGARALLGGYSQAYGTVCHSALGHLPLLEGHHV", "test": "Inhibition of ERK8 at 1 uM"}, "[11]": {"test": "Plasma clearance in nude mouse at 4 umol/kg, iv and 10 umol/kg, po", "type": "ADME, organism-based"}, "[12]": {"molecular_target": "T3, Insulin receptor (Homo sapiens, UniProt P06213)", "T3 sequence (P06213 28-758 limits assumed)": "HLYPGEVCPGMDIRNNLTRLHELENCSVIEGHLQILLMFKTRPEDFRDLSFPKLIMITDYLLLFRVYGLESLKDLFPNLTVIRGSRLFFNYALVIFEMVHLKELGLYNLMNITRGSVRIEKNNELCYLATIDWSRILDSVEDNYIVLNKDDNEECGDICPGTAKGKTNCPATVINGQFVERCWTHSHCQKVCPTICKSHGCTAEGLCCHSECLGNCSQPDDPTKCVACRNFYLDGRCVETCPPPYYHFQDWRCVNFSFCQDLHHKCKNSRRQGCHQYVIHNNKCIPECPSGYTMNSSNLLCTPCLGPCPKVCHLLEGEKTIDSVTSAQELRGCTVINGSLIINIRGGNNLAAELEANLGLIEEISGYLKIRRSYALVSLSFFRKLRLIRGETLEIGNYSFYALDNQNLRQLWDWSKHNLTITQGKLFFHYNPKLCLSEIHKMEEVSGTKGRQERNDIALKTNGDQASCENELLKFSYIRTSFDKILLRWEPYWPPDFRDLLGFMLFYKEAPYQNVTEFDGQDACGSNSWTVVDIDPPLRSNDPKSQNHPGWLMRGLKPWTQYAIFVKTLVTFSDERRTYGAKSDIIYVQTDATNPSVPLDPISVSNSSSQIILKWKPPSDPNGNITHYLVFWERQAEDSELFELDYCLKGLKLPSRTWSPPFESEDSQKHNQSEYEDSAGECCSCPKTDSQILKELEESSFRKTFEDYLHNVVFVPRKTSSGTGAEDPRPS", "T3 sequence (P06213 763-1382 limits assumed)": "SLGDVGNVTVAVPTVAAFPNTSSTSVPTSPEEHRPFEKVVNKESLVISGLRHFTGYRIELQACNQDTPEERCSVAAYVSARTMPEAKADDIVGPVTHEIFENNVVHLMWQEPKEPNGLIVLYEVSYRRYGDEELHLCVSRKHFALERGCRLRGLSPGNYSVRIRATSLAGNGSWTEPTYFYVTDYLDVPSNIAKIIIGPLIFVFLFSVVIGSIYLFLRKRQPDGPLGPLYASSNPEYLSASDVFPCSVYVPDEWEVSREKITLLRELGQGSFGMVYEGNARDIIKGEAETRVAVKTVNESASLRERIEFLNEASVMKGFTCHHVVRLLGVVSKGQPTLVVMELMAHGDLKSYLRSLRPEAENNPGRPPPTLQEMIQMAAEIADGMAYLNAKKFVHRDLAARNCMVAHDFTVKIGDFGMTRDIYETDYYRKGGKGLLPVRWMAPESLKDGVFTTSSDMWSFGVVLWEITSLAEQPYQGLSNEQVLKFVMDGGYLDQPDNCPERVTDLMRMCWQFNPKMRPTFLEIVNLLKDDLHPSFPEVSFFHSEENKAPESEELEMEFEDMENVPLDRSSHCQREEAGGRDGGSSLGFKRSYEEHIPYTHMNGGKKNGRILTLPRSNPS", "test": "Inhibition of insulin-induced autophosphorylation of human insulin receptor expressed in CHO cells", "type": "cell-based", "in_short": "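CHO cells transfected with the human insulin receptor gene, stimulated with insulin; the read-out is inhibition of receptor auto-phosphorylation.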"}, "[13]": {"test": "Intrinsic clearance in rat hepatocytes assessed per 10^6 cells", "type": "ADME, cell-based, Liver, Hepatocyte"}, "[14]": {"test": "Intrinsic clearance in mouse hepatocytes assessed per 10^6 cells", "type": "ADME, cell-based, Liver, Hepatocyte"}, "[15]": {"test": "Oral bioavailability in Beagle dog at 10 umol/kg", "type": "ADME, organism-based, Canis lupus familiaris", "settings": "in vivo", "in_short": "as §2"}, "[16]": {"test": "Terminal half life in Beagle dog at 0.8 umol/kg, iv and 10 umol/kg, po", "type": "ADME, organism-based, Canis lupus familiaris", "settings": "in vivo, read-out: beta t1/2 (converted)", "in_short": "as §2"}, "[17]": {"test": "Terminal half life in Han Wistar rat at 4 umol/kg, iv and 10 umol/kg, po", "type": "ADME, organism-based", "settings": "in vivo, read-out: beta t1/2 (converted)", "in_short": "as §1"}, "[18]": {"test": "Intrinsic clearance in human hepatocytes assessed per 10^6 cells", "type": "ADME, cell-based, Liver, Hepatocyte"}, "[19]": {"test": "Volume of distribution at steady state in Beagle dog at 0.8 umol/kg, iv and 10 umol/kg, po", "type": "ADME, organism-based, Canis lupus familiaris", "settings": "in vivo, read-out: Vdss", "in_short": "as §2"}, "[20]": {"test": "Terminal half life in nude mouse at 4 umol/kg, iv and 10 umol/kg, po", "type": "ADME, organism-based", "settings": "in vivo, read-out: beta t1/2 (converted)"}, "[21]": {"molecular_target": "T3, Insulin receptor", "test": "Inhibition of insulin receptor"}, "[22]": {"test": "Volume of distribution at steady state in nude mouse at 4 umol/kg, iv and 10 umol/kg, po", "type": "ADME, organism-based", "settings": "in vivo, read-out: Vdss"}, "[23]": {"molecular_target": "Mitogen-activated protein kinase 9 (Homo sapiens) (UniProt P45984)", "sequence (P45984 whole entry, looked up)": "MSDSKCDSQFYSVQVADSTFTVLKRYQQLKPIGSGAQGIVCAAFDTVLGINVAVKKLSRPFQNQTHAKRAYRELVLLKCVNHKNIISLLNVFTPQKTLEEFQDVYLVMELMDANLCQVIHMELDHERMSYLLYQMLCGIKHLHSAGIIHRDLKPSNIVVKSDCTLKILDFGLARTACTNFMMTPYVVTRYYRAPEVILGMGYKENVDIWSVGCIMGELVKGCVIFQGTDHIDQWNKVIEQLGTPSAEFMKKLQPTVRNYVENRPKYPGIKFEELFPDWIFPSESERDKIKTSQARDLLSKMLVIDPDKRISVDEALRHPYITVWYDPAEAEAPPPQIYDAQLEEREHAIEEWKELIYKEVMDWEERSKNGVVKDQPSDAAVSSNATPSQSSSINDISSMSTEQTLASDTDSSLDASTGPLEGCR", "test": "Inhibition of JNK2 at 1 uM"}, "[24]": {"test": "Volume of distribution at steady state in Han Wistar rat at 4 umol/kg, iv and 10 umol/kg, po", "type": "ADME, organism-based", "settings": "in vivo, read-out: Vdss", "in_short": "as §1"}},
  "note": "pIC50: −log10 of the molar value.",
  "data": [
    {"smiles": "COc1cc(N2CCN(C(C)=O)CC2)ccc1Nc1nccc(-c2cnc3ccccn23)n1", "values": [
      {"measurement": "pIC50", "setting": "[1]", "value": 6.35},
      {"measurement": "pIC50", "setting": "[2]", "value": "< 4.00"},
      {"measurement": "pIC50", "setting": "[3]", "value": 5.87}
    ]},
    {"smiles": "COc1cc(N2CCN(C(C)=O)CC2)ccc1Nc1ncc(Cl)c(-c2cnc3ccccn23)n1", "values": [
      {"measurement": "bioavailability", "setting": "[4]", "value": 36, "unit": "%"},
      {"measurement": "bioavailability", "setting": "[5]", "value": 49, "unit": "%"},
      {"measurement": "hepatocyte CLint", "setting": "[6]", "value": 6.7, "unit": "µL/min/1e6 cells"},
      {"measurement": "pIC50", "setting": "[2]", "value": 5.96},
      {"measurement": "inhibition", "setting": "[7]", "value": "> 80", "unit": "%"},
      {"measurement": "clearance", "setting": "[8]", "value": 6.5, "unit": "mL/min/kg"},
      {"measurement": "clearance", "setting": "[9]", "value": 4.7, "unit": "mL/min/kg"},
      {"measurement": "inhibition", "setting": "[10]", "value": "> 80", "unit": "%"},
      {"measurement": "clearance", "setting": "[11]", "value": 15, "unit": "mL/min/kg"},
      {"measurement": "pIC50", "setting": "[12]", "value": 7.92},
      {"measurement": "hepatocyte CLint", "setting": "[13]", "value": 15, "unit": "µL/min/1e6 cells"},
      {"measurement": "hepatocyte CLint", "setting": "[14]", "value": 32, "unit": "µL/min/1e6 cells"},
      {"measurement": "bioavailability", "setting": "[15]", "value": 30, "unit": "%"},
      {"measurement": "half-life", "setting": "[16]", "value": 330, "unit": "min"},
      {"measurement": "half-life", "setting": "[17]", "value": 276, "unit": "min"},
      {"measurement": "hepatocyte CLint", "setting": "[18]", "value": 6.9, "unit": "µL/min/1e6 cells"},
      {"measurement": "Vd", "setting": "[19]", "value": 1.9, "unit": "L/kg"},
      {"measurement": "half-life", "setting": "[20]", "value": 54, "unit": "min"},
      {"measurement": "pIC50", "setting": "[21]", "value": 8.05},
      {"measurement": "Vd", "setting": "[22]", "value": 0.8, "unit": "L/kg"},
      {"measurement": "inhibition", "setting": "[23]", "value": "> 80", "unit": "%"},
      {"measurement": "Vd", "setting": "[24]", "value": 0.7, "unit": "L/kg"}
    ]},
    {"smiles": "NS(=O)(=O)c1ccc(Nc2nccc(-c3cnc4ccccn34)n2)cc1", "values": [
      {"measurement": "pIC50", "setting": "[1]", "value": 5.90},
      {"measurement": "pIC50", "setting": "[2]", "value": 9.00}
    ]},
    {"smiles": "COc1cc(N2CCN(C(C)=O)CC2)ccc1Nc1ncc(OC)c(-c2cnc3ccccn23)n1", "values": [
      {"measurement": "pIC50", "setting": "[2]", "value": 4.28},
      {"measurement": "pIC50", "setting": "[3]", "value": 6.72}
    ]},
    {"smiles": "COc1cc(N2CCN(C(C)=O)CC2)ccc1Nc1ncc(Br)c(-c2cnc3ccccn23)n1", "values": [
      {"measurement": "pIC50", "setting": "[1]", "value": 8.52},
      {"measurement": "pIC50", "setting": "[2]", "value": 5.96},
      {"measurement": "pIC50", "setting": "[3]", "value": 8.05}
    ]},
    {"smiles": "COc1cc(N2CCN(C(C)=O)CC2)ccc1Nc1ncc(C)c(-c2cnc3ccccn23)n1", "values": [
      {"measurement": "pIC50", "setting": "[2]", "value": 5.00},
      {"measurement": "pIC50", "setting": "[3]", "value": 7.04}
    ]},
    {"smiles": "COc1cc(N2CCN(C(C)=O)CC2)ccc1Nc1ncc(C#N)c(-c2cnc3ccccn23)n1", "values": [
      {"measurement": "pIC50", "setting": "[2]", "value": 4.57},
      {"measurement": "pIC50", "setting": "[3]", "value": 6.77}
    ]},
    {"smiles": "COc1cc(N2CCN(C(C)=O)CC2)ccc1Nc1ncc(C(F)(F)F)c(-c2cnc3ccccn23)n1", "values": [
      {"measurement": "pIC50", "setting": "[2]", "value": 4.80}
    ]},
    {"smiles": "CC(=O)N1CCN(c2ccc(Nc3nccc(-c4cnc5ccccn45)n3)cc2)CC1", "values": [
      {"measurement": "pIC50", "setting": "[1]", "value": 6.57},
      {"measurement": "pIC50", "setting": "[2]", "value": 7.11}
    ]},
    {"smiles": "COc1cc(N2CCN(C(C)=O)CC2)ccc1Nc1ncc(F)c(-c2cnc3ccccn23)n1", "values": [
      {"measurement": "pIC50", "setting": "[1]", "value": 7.05},
      {"measurement": "pIC50", "setting": "[2]", "value": 5.57},
      {"measurement": "pIC50", "setting": "[3]", "value": 6.89}
    ]}
  ]
}
